# Activity calls are given as the source filed them. Unless noted, no cut-off for these calls is given here.
# What was measured:
# [1] = target: T1, P2X purinoceptor 7 (Homo sapiens) (UniProt Q99572); experiment: Inhibition of human P2X7 expressed in human HEK293 cells assessed as reduction in BzATP-stimulated TO-PRO-3 incorporation at 10 uM preincubated with compound and TO-PRO-3 for 15 mins prior to BzATP addition and measured after 1 hr by Fluo-3AM dye based flow cytometry relative to control; assay type: cell-based
# T1 sequence (whole entry): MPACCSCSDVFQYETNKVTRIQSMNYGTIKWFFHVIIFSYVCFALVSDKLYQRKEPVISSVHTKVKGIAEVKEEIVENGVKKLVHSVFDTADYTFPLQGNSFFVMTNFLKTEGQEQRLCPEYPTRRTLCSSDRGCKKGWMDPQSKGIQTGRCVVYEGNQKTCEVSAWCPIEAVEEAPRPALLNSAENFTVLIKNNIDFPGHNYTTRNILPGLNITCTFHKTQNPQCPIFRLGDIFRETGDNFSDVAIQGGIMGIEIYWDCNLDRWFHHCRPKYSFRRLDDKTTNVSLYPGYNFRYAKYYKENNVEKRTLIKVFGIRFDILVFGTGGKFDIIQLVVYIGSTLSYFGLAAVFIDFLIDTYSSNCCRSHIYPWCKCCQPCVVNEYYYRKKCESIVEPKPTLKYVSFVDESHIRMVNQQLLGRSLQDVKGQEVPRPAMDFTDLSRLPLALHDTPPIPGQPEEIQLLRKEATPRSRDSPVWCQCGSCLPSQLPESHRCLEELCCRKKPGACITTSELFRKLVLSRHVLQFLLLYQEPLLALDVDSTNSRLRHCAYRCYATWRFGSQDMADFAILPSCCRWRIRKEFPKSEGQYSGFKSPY
# Procedure, shortened: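 HEK-293 cells overexpressing human P2RX7 loaded with Fluo-3 AM, then incubated with TO-PRO-3 (large pore uptake) and propidium iodide (viability) plus compound (10⁻⁵ M single point) for 15 min before BzATP 100 µM. After 1 h, flow cytometry; percentage of Fluo-3/TO-PRO-3 double-positive cells calculated. Mean of n ≥ 2 with positive control.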
# [2] = Drug metabolism in mouse measured after 40 mins; assay type: ADME; details: read-out: Drug metabolism
# [3] = target: T1, P2X purinoceptor 7 (Homo sapiens); experiment: Antagonist activity at P2X7 receptor in human THP-1 cells assessed as inhibition of LPS and BzATP-induced IL-1beta production at 10^-5 mol/L pretreated with compound followed by LPS/BzATP addition and measured after 2 to 6 hrs by ELISA; assay type: cell-based
# Procedure, shortened: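 THP-1 monocytes grown in RPMI 1640 + 10% FCS, differentiated to macrophages with PMA (100nM); 10^6 cells pretreated with antagonist at 10^-5 mol/L, then exposed to LPS 10 μmol/L plus BzATP 70 μmol/L at 37 °C, 5% CO2; IL1β quantified by ELISA in samples at 2, 4 and 6 h; mean ± SD, significance P<0.05.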
# [4] = Solubility of compound in saline at 1mg/ml; assay type: physicochemical; details: buffer
# HEK293 = experiment: Cytotoxicity against human HEK293 cells assessed as reduction in cell viability at 10^-5 mol/L incubated for 72 hrs; assay type: cell-based; details: hek293, 72 h, 10 µM
# Procedure, shortened: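 Wild-type and P2RX7-transfected HEK293 cells exposed to compound for 72 hours; viability compared against untreated control.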
# [5] = target: T2, P2X purinoceptor 1 (Homo sapiens) (UniProt P51575); experiment: Antagonist activity at P2X1 receptor in human platelet assessed as inhibition of thrombin-induced platelet aggregation at 10 '-5 to 10^-6 mol/L pretreated with compound and LPS/BzATP for 10 mins followed by thrombin addition and measured for 8 mins by aggregometry analysis; assay type: cell-based
# T2 sequence (whole entry): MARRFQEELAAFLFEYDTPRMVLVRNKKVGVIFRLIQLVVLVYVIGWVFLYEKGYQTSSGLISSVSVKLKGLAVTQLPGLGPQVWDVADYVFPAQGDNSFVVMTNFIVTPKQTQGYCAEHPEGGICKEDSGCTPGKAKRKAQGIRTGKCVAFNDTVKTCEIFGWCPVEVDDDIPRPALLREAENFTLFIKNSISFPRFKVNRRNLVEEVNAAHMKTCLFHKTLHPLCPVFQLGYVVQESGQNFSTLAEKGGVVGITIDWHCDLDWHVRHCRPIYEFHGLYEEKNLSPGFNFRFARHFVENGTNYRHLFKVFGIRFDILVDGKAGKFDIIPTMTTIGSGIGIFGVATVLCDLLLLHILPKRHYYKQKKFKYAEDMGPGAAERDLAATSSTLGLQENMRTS
# P2X purinoceptor 7 = target: T3, P2X purinoceptor 7 (Homo sapiens, UniProt Q99572); experiment: Displacement of [3H]-A804598 from human P2X7 expressed in human HEK293 cell membrane incubated for 1 hr by microplate scintillation counting method; assay type: cell membranes
# T3 sequence (Q99572 whole entry): T1 sequence (whole entry)
# [6] = target: T1, P2X purinoceptor 7 (Homo sapiens); experiment: Antagonist activity at P2X7 receptor in human THP-1 cells assessed as inhibition of LPS and BzATP-induced IL-1beta production at 10^-6 mol/L pretreated with compound followed by LPS/BzATP addition and measured after 2 to 6 hrs by ELISA; assay type: cell-based; details: TDE = time-dependent effect
# Procedure, shortened: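 PMA (100nM)-differentiated THP-1 macrophages (RPMI 1640, 10% FCS), 10^6 cells, pretreated with antagonist at […], then challenged with LPS 10 μmol/L and BzATP 70 μmol/L at 37 °C, 5% CO2; IL1β measured by ELISA, including the 6 h point; mean ± SD, P<0.05 significant.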
# [7] = Metabolic stability in human liver microsomes assessed as intrinsic clearance at 0.2 mg/ml incubated for 60 mins by UPLC/MS-MS analysis; assay type: ADME, Microsome; details: read-out: CLH
# [8] = Metabolic stability in human liver microsomes assessed as half life at 0.2 mg/ml incubated for 60 mins by UPLC/MS-MS analysis; assay type: ADME, Microsome
# [9] = target: T1, P2X purinoceptor 7 (Homo sapiens); experiment: Antagonist activity at P2X7R in human THP1 cells assessed as inhibition of LPS and BzATP-induced ROS production at 10^-5 mol/L pretreated with compound followed by LPS/BzATP addition and measured up to 5 hrs by kinetic chemiluminescence based fluorometric analysis; assay type: cell-based; details: THP-1
# Procedure, shortened: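 PMA-differentiated THP-1 macrophages (10^5 cells) in RPMI 1640 + 10% FBS pretreated with antagonist at 10^-5 mol/L, then LPS 10 μmol/L plus BzATP 70 μmol/L at 37 °C, 5% CO2; horseradish peroxidase (50 μg/mL) and luminol (50 μM) mixture added, chemiluminescence read on a fluorometer; cell-free H2O2 serves as positive control.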
# [10] = Metabolic stability in human hepatocytes; assay type: ADME, cell-based, Hepatocyte
# [11] = target: T1, P2X purinoceptor 7 (Homo sapiens); experiment: Antagonist activity at P2X7R in human THP1 cells assessed as inhibition of LPS and BzATP-induced ROS production at 10^-6mol/L pretreated with compound followed by LPS/BzATP addition and measured after 5 hrs by kinetic chemiluminescence based fluorometric analysis; assay type: cell-based; details: THP-1
# Procedure, shortened: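 Differentiated THP-1 macrophages (10^5 cells, RPMI 1640 + 10% FBS) pretreated with antagonist at 10^-6 mol/L before LPS (10 μmol/L) and BzATP (70 μmol/L), 37 °C, 5% CO2; ROS detected as luminol (50 μM)/horseradish peroxidase (50 μg/mL) chemiluminescence on a fluorometer; H2O2 without cells as positive control.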
smiles,measurement,setting,value
CN(C)C(=O)[C@@H]1CCC(=O)N1,inhibition,[1],inactive
O=C(NCc1ccc(Cl)cc1Cl)[C@@H]1COC(=O)N1c1cccs1,metabolised at 40 min,[2],100%
same,inhibition,[3],Active
same,solubility,[4],Insoluble
same,Activity,HEK293,Non-Toxic
same,Activity,[5],inactive
same,IC50,P2X purinoceptor 7,15100 nM
same,Ki,P2X purinoceptor 7,3110 nM
same,inhibition,[6],Tde
same,microsomal CLint,[7],663 µL/min/mg
same,half-life,[8],1.4 min
same,inhibition,[1],80%
same,inhibition,[9],Active
O=C(NCc1ccc(Cl)cc1Cl)[C@@H]1CCC(=O)N1C(c1ccccc1)c1ccccc1,inhibition,[1],0%
COc1ccc(N2C(=O)[C@@H]3C/C(=C\N(C)C)C(=O)N3C2N(C)C)cc1 (some centres undefined),inhibition,[1],0%
COc1ccc(NC(=O)[C@@H]2C/C(=C\N(C)C)C(=O)N2)cc1,inhibition,[1],0%
O=C(NCc1ccccc1Cl)[C@@H]1CCC(=O)N1Cc1ccccc1Cl,inhibition,[1],0%
O=C(NCc1ccccc1)[C@@H]1CCC(=O)N1Cc1ccc(Cl)cc1Cl,inhibition,[1],0%
O=C1N[C@H](C(=O)NCc2ccc(Cl)cc2Cl)C/C1=C\N1CCOCC1,inhibition,[1],56%
N#Cc1ccc(N2C(=O)CC[C@H]2C(=O)NCc2ccc(Cl)cc2Cl)cc1,inhibition,[1],0%
O=C(NCC1CCCCC1)[C@@H]1CCC(=O)N1c1ccccc1,inhibition,[1],0%
COc1ccc(CN2C(=O)[C@@H]3C/C(=C\N(C)C)C(=O)N3C2N(C)C)c(OC)c1 (some centres undefined),inhibition,[1],0%
O=C(NCc1ccc(Cl)cc1Cl)[C@@H]1CCC(=O)N1C(c1ccc(Cl)cc1)c1ccc(Cl)cc1,inhibition,[1],0%
O=C(NCc1ccc(Cl)cc1Cl)[C@@H]1CCC(=O)N1c1ccc(Cl)cc1,inhibition,[1],0%
O=C(NCc1ccc(Cl)cc1Cl)[C@@H]1CCC(=O)N1c1ccc(Cl)cc1Cl,inhibition,[1],0%
O=C(NCc1ccc(Cl)cc1Cl)[C@@H]1CCC(=O)N1c1cscn1,metabolised at 40 min,[2],98%
same,inhibition,[3],Active
same,solubility,[4],Insoluble
same,Stability,[10],Unstable
same,Activity,HEK293,Non-Toxic
same,Activity,[5],inactive
same,IC50,P2X purinoceptor 7,384 nM
same,Ki,P2X purinoceptor 7,78 nM
same,inhibition,[6],Tde
same,microsomal CLint,[7],379 µL/min/mg
same,half-life,[8],4.8 min
same,inhibition,[1],98%
same,inhibition,[9],Active
C[n+]1ccccc1C(=O)NCc1ccc(Cl)cc1Cl.[I-],inhibition,[1],0%
O=C1N[C@H](C(=O)NCc2ccc(Cl)cc2Cl)C/C1=C/NCc1ccc(Cl)cc1Cl,inhibition,[1],0%
COc1cc(CNC(=O)[C@@H]2CCC(=O)N2)cc(OC)c1OC,inhibition,[1],inactive
O=C(NCCc1ccccc1)[C@@H]1CCC(=O)N1Cc1ccc(Cl)cc1Cl,inhibition,[1],0%
COC(=O)[C@@H]1C/C(=C\NCc2ccc(Cl)cc2Cl)C(=O)N1C(=O)OC,inhibition,[1],99%
CCCCCCN1C(=O)[C@@H]2CCC(=O)N2C1N(C)C (some centres undefined),inhibition,[1],0%
Cc1ccc(NC(=O)[C@@H]2CCC(=O)N2c2ccccc2)cc1,inhibition,[1],0%
O=C(NCc1ccc(Cl)cc1Cl)[C@@H]1CCC(=O)N1c1cccs1,metabolised at 40 min,[2],100%
same,inhibition,[3],Active
same,inhibition,[11],Active
same,solubility,[4],Insoluble
same,Stability,[10],Unstable
same,Activity,HEK293,Non-Toxic
same,Activity,[5],inactive
same,IC50,P2X purinoceptor 7,720 nM
same,Ki,P2X purinoceptor 7,147 nM
same,inhibition,[6],Tde
same,microsomal CLint,[7],1070 µL/min/mg
same,half-life,[8],1.5 min
same,inhibition,[1],98%
same,inhibition,[9],Active
